Experimental data taken from article PMC2943495 (Chemistry & biology, 2010).

What was measured:
[1] = ref Inoue et al., 2005; cited from earlier work
FRB-FKBP [2] = target: FRB-FKBP (Homo sapiens, UniProt P42345+P62942); test: Real-time reversibility of CBG-N + CBG-C PCA; type: cell-based
FRB-FKBP [3] = settings: ref Bierer et al., 1990, cited from earlier work
β-cat/β-TrCP = test: Two-color PCA switch, green: β-cat/β-TrCP interaction; type: cell-based; settings: HEK293T
NFκB = test: NFκB-dependent transcriptional reporter; type: cell-based; settings: HEK293T, 2 hours
How it was run: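 HEK293T cells in 24-well plates were transfected with an NFκB-driven FLuc reporter (200 ng/well). At 48 h the medium was changed to DMEM imaging medium. After 15 min equilibration a pre-treatment image was taken. Cells then received TNFα (20 ng/ml final) and/or a GSK3β inhibitor (50 μM final) or DMSO vehicle, and were re-imaged after 2 h in a humidified 5% CO2 incubator. Photon flux is reported as mean fold-initial ± S.E.M.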

IκBα/β-TrCP = test: Two-color PCA switch, red: IκBα/β-TrCP interaction; type: cell-based; settings: HEK293T, TNFα 20 ng/ml
PCA luciferase = test: Control: effect on PCA luciferase enzyme activity; settings: data not shown
EGFR = test: EGFR-CBG PCA conformation sensing in CHO TetOn cells; type: cell-based
How it was run: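 CHO TetOn cells in 96-well plates were transfected for 24 h with EGFR-CBG PCA fusion pairs, then serum-starved for 3 h. They were pre-incubated for 20 min untreated, with DMSO vehicle, or with test compound (10 μM). Baseline was imaged every 15 s for 10 min, then 25 nM EGF was added and imaging continued for 20 min. Untreated-well signal was subtracted. Mean of 8 replicate wells.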

ΔFRB (S2035I)-FKBP = ΔFRB (S2035I)-FKBP (Homo sapiens, UniProt P42345+P62942, S2035I); test: Luciferase PCA with mutant S2035I FRB; type: cell-based; settings: HEK293T, 100 nM rapamycin for 6 hrs, Δ-N fusions
ΔFRB (S2035I)-FKBP, sequence (P42345 2024-2113 S2035I): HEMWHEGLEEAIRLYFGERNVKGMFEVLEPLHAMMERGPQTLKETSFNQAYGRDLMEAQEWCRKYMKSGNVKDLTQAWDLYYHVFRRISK
ΔFRB (S2035I)-FKBP, sequence (P62942 whole entry, the tested form may be a part): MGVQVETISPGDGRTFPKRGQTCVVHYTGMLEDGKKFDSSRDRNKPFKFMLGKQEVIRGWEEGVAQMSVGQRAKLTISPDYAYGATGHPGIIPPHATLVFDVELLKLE

IκBα = test: IκBα-FLuc fusion reporter processing in HepG2 cells; type: cell-based; settings: HepG2, TNFα 20 ng/mL
How it was run: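 HepG2 cells were transiently transfected with a κB5-driven IκBα-FLuc fusion reporter (wild type or Ser32/Ser36 Ala mutants). After 48 h the medium was replaced with fresh medium containing D-luciferin, and cells were stimulated with TNFα (20 ng/mL) or vehicle. Real-time bioluminescence imaging was run under 5% CO2. Photon flux is reported as fold-initial, fold-untreated, mean ± S.E.M.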

FRB-FKBP (Homo sapiens, UniProt P42345+P62942), sequence (P42345 2024-2113 limits assumed): as the sequence (P42345 2024-2113 S2035I) above, with I12S counted along it
FRB-FKBP (Homo sapiens, UniProt P42345+P62942), sequence (P62942 whole entry): as the sequence (P62942 whole entry, the tested form may be a part) above

Molecule: C=CC[C@@H]1/C=C(\C)C[C@H](C)C[C@H](OC)[C@H]2O[C@@](O)(C(=O)C(=O)N3CCCC[C@H]3C(=O)O[C@H](/C(C)=C/[C@@H]3CC[C@@H](O)[C@H](OC)C3)[C@H](C)[C@@H](O)CC1=O)[C@H](C)C[C@@H]2OC [FK506]
- membrane permeability [1]: somewhat low
- change of bioluminescence after rapamycin pre-treatment (FRB-FKBP [2]; HEK293T, CBG-N + CBG-C, rapamycin 10 nM, FK506 10 μM added at […]): brisk loss of bioluminescence
- Ki (FRB-FKBP [3]; read-out: previously reported literature Ki): 0.4 nM

Molecule: Cn1cc(C2=C(c3ccc(Cl)cc3Cl)C(=O)NC2=O)c2ccccc21 [SB-216763]
- basal β-cat/β-TrCP interactions (green photon flux) (β-cat/β-TrCP; SB-216763 50 μM): attenuated
- TNFα-stimulated NFκB-dependent transcription (FLuc reporter) (NFκB; TNFα 20 ng/ml combined with SB216763 50 μM): dramatically attenuated
- basal and TNFα-induced IκBα/β-TrCP interactions (red photon flux) (IκBα/β-TrCP; SB-216763 50 μM): inhibited
- effect on PCA luciferase enzyme activity per se (PCA luciferase): no effect

Molecule: N#CC(=C(/N)Sc1ccccc1N)/C(C#N)=C(/N)Sc1ccccc1N [U0126]
- recovery of luciferase PCA activity after EGF (EGFR; 10 μM U0126, 25 nM EGF): blunted recovery of luciferase PCA activity

Molecule: C[C@@H]1C[C@@H]([C@H](O)CC2CC(=O)NC(=O)C2)C(=O)[C@@H](C)C1 [cycloheximide]
- luciferase activity after rapamycin induction (FRB-FKBP [2]; cycloheximide 100 μM added to rapamycin-induced cells): remained stable for up to 8 hours

Molecule: CO[C@H]1C[C@@H]2CC[C@@H](C)[C@@](O)(O2)C(=O)C(=O)N2CCCC[C@H]2C(=O)O[C@H]([C@H](C)C[C@@H]2CC[C@@H](O)[C@H](OC)C2)CC(=O)[C@H](C)/C=C(\C)[C@@H](O)[C@@H](OC)C(=O)[C@H](C)C[C@H](C)/C=C/C=C/C=C/1C [rapamycin]
- induction of PCA signal (ΔFRB (S2035I)-FKBP): no detectable induction
- membrane permeability [1]: somewhat low
- Kd (FRB-FKBP [3]; read-out: previously reported Kd): 0.2 nM

Molecule: EGF: recombinant mouse EGF ligand inducing EGFR activation (NSYPGCPSSYDGYCLNGGVCMHIESLDSYTCNCVIGYSGDRCQTRDLRWWELR; UniProt P01132 977-1029, looked up)
- luciferase PCA signal response (EGFR; 25 nM recombinant mouse EGF): rapid biphasic signal response

Molecule: TNFα
- IκBα-FLuc reporter signal (wild type) (IκBα): loss of signal
- β-cat/β-TrCP basal green photon flux (β-cat/β-TrCP; TNFα 20 ng/ml): no substantial change
- NFκB-dependent transcription (FLuc reporter) (NFκB; TNFα 20 ng/ml alone): robust transcriptional stimulation
- IκBα/β-TrCP interactions (red photon flux) (IκBα/β-TrCP): increase in red photon flux
